ChEMBL document CHEMBL1135792, “Inhibition of the antibacterial target UDP-(3-O-acyl)-N-acetylglucosamine deacetylase (LpxC): isoxazoline zinc amidase inhibitors bearing diverse metal binding groups” (J Med Chem, 2002)
In brackets after ≈: the same amount, converted by molar mass.

Legend:
[1] = system: Escherichia coli; assay: Inhibition of EnvAl Escherichia coli growth in vitro.; assay type: functional
[2] = target: T1, UDP-3-O-acyl-N-acetylglucosamine deacetylase (Escherichia coli K-12, UniProt P0A725); assay: Inhibition of Escherichia coli LpxC(UDP-3-O-[R-3-hydroxymyristoyl]-GlcNAc deacetylase.
T1 sequence (P0A725 whole entry): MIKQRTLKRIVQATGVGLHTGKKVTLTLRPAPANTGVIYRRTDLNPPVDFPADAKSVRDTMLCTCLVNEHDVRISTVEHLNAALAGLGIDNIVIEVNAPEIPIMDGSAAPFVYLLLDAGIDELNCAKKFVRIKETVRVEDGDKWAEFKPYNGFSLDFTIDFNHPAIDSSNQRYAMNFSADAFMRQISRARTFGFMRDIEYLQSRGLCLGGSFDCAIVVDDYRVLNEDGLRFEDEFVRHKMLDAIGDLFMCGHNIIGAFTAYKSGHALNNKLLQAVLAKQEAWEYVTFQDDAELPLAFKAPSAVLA
Summary of the method: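 Purified E. coli LpxC (2.5 nM) preincubated 30 min on ice with inhibitor (0.1-500 µg/mL) and 1 mg/mL BSA. Stopped with NaOH, substrate and product separated by PEI-cellulose TLC, phosphorimaged. IC50 from eq 1.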

[3] = system: Escherichia coli; assay: Inhibition of Escherichia coli growth in vitro.; assay type: functional
[4] = system: Escherichia coli; assay: Antibacterial activity against EnvA1 Escherichia coli; assay type: functional
[5] = system: Escherichia coli; assay: Inhibitory activity measured against Escherichia coli; assay type: functional
[6] = system: Escherichia coli; assay: Inhibition of Escherichia coli LpxC in a second order rate constant
Summary of the method: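 Purified E. coli LpxC (100 µM) preincubated at 30 °C with inhibitor (0-0.8 mM) in 100 mM bis-Tris pH 7, 12% DMF. Aliquots taken over time, diluted 10-fold into 27 mM UDP-GlcNAc, bis-Tris pH 7, 30 °C. UDP-GlcN read by fluorescamine (ex 395/em 485 nm). Pseudo-first-order kobs fit to exponential decay, then plotted against inhibitor concentration and fit by eq 2.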

[7] = system: Escherichia coli; assay: Antibacterial activity against Escherichia coli

| SMILES | zone diameter [1] [mm] | IC50 [2] [µM] | zone diameter [3] [mm] | MIC [4] [µg/mL] | zone diameter [5] [mm] | Ki [6] [µM] | MIC [7] [µg/mL] |
| --- | --- | --- | --- | --- | --- | --- | --- |
| COc1ccc(C2=NOC(S(N)(=O)=O)C2)cc1 (centres undefined) | < 6 | > 1200 | < 6 |  |  |  |  |
| COc1ccc(C2=NO[C@@H](C(=O)NO)C2)cc1 | < 6 |  | < 6 |  |  |  |  |
| COc1ccc(C2=N[C@@H](C(=O)NO)CO2)cc1 | 24 | 3 | 11 |  |  |  |  |
| COc1ccc(C2=NO[C@H](C(=O)NO)C2)cc1 | 26 | 4.37 |  | 3.9 (≈ 16.5 µM) | < 6 |  |  |
| COc1ccc(C2=NOC([C@H]3CS3)C2)cc1 (some centres undefined) | < 6 |  | < 6 |  |  | 800 |  |
| COc1ccc(C2=NOC([C@@H]3CS3)C2)cc1 (some centres undefined) | < 6 |  | < 6 |  |  | 300 |  |
| COc1ccc(C2=NOC(C(=O)CS)C2)cc1 (racemic) | < 6 | 27 | < 6 |  |  |  |  |
| COc1ccc(C2=NOC(C(=O)NCO)C2)cc1 (racemic) | < 6 | > 400 | < 6 |  |  |  |  |
| COc1ccc(C2=NOC(S(C)(=O)=O)C2)cc1 (racemic) | < 6 | > 392 | < 6 |  |  |  |  |
| COc1ccc(C2=NOC(P(=O)(O)O)C2)cc1 (racemic) | < 6 | 4 | < 6 |  |  |  |  |
| COc1ccc(C2=NOC(C(=O)Nc3ccccn3)C2)cc1 (racemic) | < 6 | > 336 | < 6 |  |  |  |  |
| COc1ccc(C2=NOC(C(=O)NNC=O)C2)cc1 (racemic) | < 6 | 400 | < 6 |  |  |  |  |
| COc1ccc(C2=NOC(C(=O)CSC(C)=O)C2)cc1 (racemic) | < 6 | 12 | < 6 |  |  |  |  |
| COc1ccc(C2=NOC(C(=O)NN)C2)cc1 (racemic) | < 6 | > 425 | < 6 |  |  |  |  |
| COc1ccc(C2=NOC(P(C)(=O)O)C2)cc1 (racemic) | < 6 | 170 | < 6 |  |  |  |  |
| COc1ccc(C2=NOC(C(=O)NO)C2)cc1 (racemic) | 21 | 13 | < 6 |  |  |  |  |
| COc1ccc(C2=NOC(CS)C2)cc1 (racemic) | < 6 | 22 | < 6 |  |  |  |  |
| COc1ccc(C2=NOC(C(=O)O)C2)cc1 (racemic) | < 6 | > 450 | < 6 |  |  |  |  |
| COc1ccc(C2=NOC(C(=O)Nc3nccs3)C2)cc1 (racemic) | < 6 | > 392 | < 6 |  |  |  |  |
| COc1ccc(C2=NO[C@@H]([C@@H](O)CS)C2)cc1 (relative stereo) | < 6 | > 400 | < 6 |  |  |  |  |
| COc1ccc(C2=NO[C@@H]([C@H](O)CS)C2)cc1 (relative stereo) | < 6 | > 400 | < 6 |  |  |  |  |
| CO[C@H]1/C=C/O[C@@]2(C)Oc3c(C)c(O)c4c(O)c(c(/C=N/N5CCN(C)CC5)c(O)c4c3C2=O)NC(=O)/C(C)=C\C=C\[C@H](C)[C@H](O)[C@@H](C)[C@@H](O)[C@@H](C)[C@H](OC(C)=O)[C@@H]1C [RIFAMPIN] |  |  |  |  |  |  | 2 (≈ 2.43 µM) |
